ChEMBL document CHEMBL5150051, “Identification and Characterization of a Novel Indoleamine 2,3-Dioxygenase 1 Protein Degrader for Glioblastoma” (J Med Chem, 2022)
Active and inactive are the calls of the source. The calls are words filed in the database; no cut-off is given here.

Key:
[1] = biological target: T1, Protein cereblon/Indoleamine 2,3-dioxygenase 1 (Homo sapiens, UniProt P14902+Q96SW2); assay: Protac activity at CRBN/IDO1 in human U87 cells assessed as decrease in phosphorylated NF-kappaB p65 in nucleus at 1 to 10 uM measured after 24 hrs by Western blot analysis; type: cell-based; conditions: dose 1-10 µM
T1 sequence (P14902 whole entry, looked up): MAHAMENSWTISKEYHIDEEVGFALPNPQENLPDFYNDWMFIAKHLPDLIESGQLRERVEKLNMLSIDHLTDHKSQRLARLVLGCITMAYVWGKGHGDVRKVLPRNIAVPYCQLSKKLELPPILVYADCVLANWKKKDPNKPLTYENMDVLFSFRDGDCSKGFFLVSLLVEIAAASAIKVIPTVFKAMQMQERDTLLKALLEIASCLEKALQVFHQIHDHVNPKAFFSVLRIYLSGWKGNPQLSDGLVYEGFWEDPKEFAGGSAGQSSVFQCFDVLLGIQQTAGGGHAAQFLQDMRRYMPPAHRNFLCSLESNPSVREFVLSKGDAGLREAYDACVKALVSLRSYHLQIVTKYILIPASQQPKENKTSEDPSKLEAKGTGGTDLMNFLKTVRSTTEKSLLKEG
T1 sequence (Q96SW2 whole entry, looked up): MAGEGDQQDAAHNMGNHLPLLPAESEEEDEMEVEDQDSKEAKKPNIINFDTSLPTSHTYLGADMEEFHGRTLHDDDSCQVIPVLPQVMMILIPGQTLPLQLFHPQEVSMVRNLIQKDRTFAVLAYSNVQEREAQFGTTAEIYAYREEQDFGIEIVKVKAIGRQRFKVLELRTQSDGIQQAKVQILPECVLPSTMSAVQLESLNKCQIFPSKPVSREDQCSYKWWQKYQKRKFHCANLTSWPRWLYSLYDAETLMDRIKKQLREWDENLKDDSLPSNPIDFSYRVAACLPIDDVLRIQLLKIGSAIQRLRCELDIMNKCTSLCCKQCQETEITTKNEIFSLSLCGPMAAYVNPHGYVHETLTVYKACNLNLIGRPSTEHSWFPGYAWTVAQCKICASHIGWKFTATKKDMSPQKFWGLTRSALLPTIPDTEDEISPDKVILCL

[2] = biological target: Indoleamine 2,3-dioxygenase 1 (Homo sapiens, UniProt P14902); assay: Inhibition of human IDO1 expressed in Escherichia coli BL21(DE3) using D-tryptophan as substrate assessed as formation of kynurenine production; conditions: DDE = dose-dependent effect
Chain of Indoleamine 2,3-dioxygenase 1 (P14902 whole entry, looked up): as the sequence (P14902 whole entry, looked up) above

[3] = biological target: T1, Protein cereblon/Indoleamine 2,3-dioxygenase 1; assay: Protac activity at IDO1/CRBN in IFNgamma-stimulated human GBM43 cells assessed as IDO1 degradation by measuring decrease in protein level measured after 24 hrs by Western blotting analysis; type: cell-based; conditions: GBM, dose 0.1-10 µM, DDE = dose-dependent effect
How it was run: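 GBM43 cells stimulated with 50 ng/mL human IFNγ for 24 h, then treated across 0.01 to 30 μM for 24 h. IDO1 was quantified by western blot densitometry as percent of IFNγ-induced untreated level. DC50 came from the dose-response curve; n = 3 independent experiments, mean ± SEM.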

[4] = biological target: T1, Protein cereblon/Indoleamine 2,3-dioxygenase 1; assay: Protac activity at IDO1/CRBN in IFNgamma-stimulated human PC-3 cells assessed as IDO1 degradation by measuring decrease in intracellular protein level measured after 24 hrs by Western blotting analysis; type: cell-based; conditions: dose 1-10 µM, DDE = dose-dependent effect
[5] = biological target: T1, Protein cereblon/Indoleamine 2,3-dioxygenase 1; assay: Protac activity at CRBN/IDO1 non-enzyme mediated NF-kappaB signal in IFNgamma-stimulated human MDA-MB-231 cells assessed as decrease in p65 phosphorylation at 0.1 to 10 uM measured after 24 hrs Western blotting assay; type: cell-based; conditions: dose 0.1-10 µM
How it was run: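 IFNγ-stimulated cells were induced for 24 h, then treated at several concentrations for 24 h. Lysates were western blotted for IDO1, phospho-p65, total p65 and GAPDH.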

[6] = Cmax in C57BL/6 mouse plasma at 25 mg/kg, ip; type: ADME, organism-based; parameters: dose 25 mg/kg, route ip
[7] = biological target: T1, Protein cereblon/Indoleamine 2,3-dioxygenase 1; assay: Protac activity at IDO1/CRBN in human U87 cells assessed as decrease in phosphorylated p65 in nucleus at 1 to 10 uM measured after 24 hrs by Western blot analysis; type: cell-based; conditions: dose 1-10 µM
How it was run: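 Cytoplasmic and nuclear fractions prepared from U87 cells after 24 h treatment with DMSO or compound. Fractions blotted for IDO1, phospho-p65 and total p65, with HDAC2 as nuclear marker and tubulin as cytoplasmic marker.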

[8] = biological target: T1, Protein cereblon/Indoleamine 2,3-dioxygenase 1; assay: Protac activity at CRBN/IDO1 non-enzyme mediated p65 phosphorylation in enzyme-null cDNA transfected in IFNgamma-stimulated human U87 cells measured at 0.1 to 10 uM after 24 hrs by Western blotting analysis; type: cell-based; conditions: dose 0.1-10 µM
[9] = biological target: T1, Protein cereblon/Indoleamine 2,3-dioxygenase 1; assay: Protac activity at IDO1/CRBN in IFNgamma-stimulated human PBMC cells isolated form GBM patient assessed as IDO1 degradation by measuring decrease in intracellular protein level measured after 24 hrs by Western blotting analysis; type: cell-based; conditions: DDE = dose-dependent effect
[10] = Drug uptake in C57BL/6 mouse intestine at 50 mg/kg, ip treated 5 days/week for 3 weeks by LC/MS/MS analysis; type: ADME, organism-based; conditions: in vivo, 504 h
[11] = Drug uptake in C57BL/6 mouse pancreas at 50 mg/kg, ip treated 5 days/week for 3 weeks by LC/MS/MS analysis; type: ADME, organism-based; conditions: in vivo, 504 h
[12] = Drug uptake in C57BL/6 mouse liver at 100 mg/kg, ip treated 5 days/week for 3 weeks by LC/MS/MS analysis; type: ADME, organism-based; conditions: in vivo, 504 h
[13] = biological target: T1, Protein cereblon/Indoleamine 2,3-dioxygenase 1; assay: Protac activity at IDO1/CRBN in IFNgamma-stimulated human PBMC cells isolated form non-GBM patient assessed as IDO1 degradation by measuring decrease in intracellular protein level measured after 24 hrs by Western blotting analysis; type: cell-based; conditions: DDE = dose-dependent effect
Mus musculus = assay: In vivo Protac activity at IDO1/CRBN in GL261 cells expressing mIDO1 cDNA mouse model assessed as decrease in IDO1 protein level in tumor measured at 25 mg/kg, ip
[14] = biological target: T1, Protein cereblon/Indoleamine 2,3-dioxygenase 1; assay: Protac activity at CRBN/IDO1 in IFNgamma-stimulated human PC-3 cells assessed as decrease in kynurenine level at 10 uM measured after 24 hrs by Ehrlich's test; type: cell-based
[15] = biological target: T1, Protein cereblon/Indoleamine 2,3-dioxygenase 1; assay: Protac activity at IDO1/CRBN in IFNgamma-stimulated human SK-OV-3 cells assessed as IDO1 degradation by measuring decrease in intracellular protein level measured after 24 hrs by Western blotting analysis; type: cell-based; conditions: dose 1-10 µM, DDE = dose-dependent effect
[16] = biological target: T1, Protein cereblon/Indoleamine 2,3-dioxygenase 1; assay: Protac activity at IDO1/CRBN in IFNgamma-stimulated human U87 cells assessed as IDO1 degradation at 10 uM measured after 24 hrs by Western blotting analysis relative to control; type: cell-based
How it was run: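 U87 GBM cells primed with human IFNγ 50 ng/mL for 24 h, then exposed to PROTAC at 10 μM for 24 h. Lysates run on western blot; IDO1 bands quantified by densitometry and expressed as percent of normalized IDO1 protein level.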

[17] = Drug uptake in C57BL/6 mouse brain at 10 to 100 mg/kg, ip treated 5 days/week for 3 weeks by LC/MS/MS analysis; type: ADME, organism-based; conditions: in vivo, 504 h, dose 10-100 mg/kg
How it was run: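 Male C57BL/6 mice dosed ip at 10, 25, 50 or 100 mg/kg, 5 days/week for 3 weeks, alongside vehicle. After 3 weeks, serum and brain homogenate were analysed by mass spectrometry for drug level; mean ± SEM, n = 3 mice/dose.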

[18] = biological target: T1, Protein cereblon/Indoleamine 2,3-dioxygenase 1; assay: Protac activity at CRBN/IDO1-FLAG expressed in human U87 cells assessed as IDO1 degradation in intracellular cytoplasmic compartment measured at 1 to 10 uM after 24 hrs by Western blotting analysis; type: subcellular; conditions: Cytoplasm, dose 1-10 µM
[19] = Drug uptake in C57BL/6 mouse liver at 50 mg/kg, ip treated 5 days/week for 3 weeks by LC/MS/MS analysis; type: ADME, organism-based; conditions: in vivo, 504 h
[20] = biological target: T1, Protein cereblon/Indoleamine 2,3-dioxygenase 1; assay: Protac activity at CRBN/IDO1 in IFNgamma-stimulated human U87 cells assessed as decrease in kynurenine level measured after 24 hrs by Ehrlich's test; type: cell-based; conditions: DDE = dose-dependent effect
How it was run: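 U87 or GBM43 cells given compound together with 50 ng/mL IFNγ for 24 h. Supernatant kynurenine was measured with Ehrlich's reagent. Cells cultured without IFNγ served as control.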

[21] = biological target: T1, Protein cereblon/Indoleamine 2,3-dioxygenase 1; assay: Protac activity at IDO1/CRBN in IFNgamma-stimulated human CD18 cells assessed as IDO1 degradation by measuring decrease in intracellular protein level measured after 24 hrs by Western blotting analysis; type: cell-based; conditions: CD18 cell, DDE = dose-dependent effect
[22] = biological target: T1, Protein cereblon/Indoleamine 2,3-dioxygenase 1; assay: Protac activity at IDO1/CRBN in IFNgamma-stimulated human OVCAR-5 cells assessed as IDO1 degradation by measuring decrease in intracellular protein level measured after 24 hrs by Western blotting analysis; type: cell-based; conditions: dose 1-10 µM, DDE = dose-dependent effect
[23] = biological target: T1, Protein cereblon/Indoleamine 2,3-dioxygenase 1; assay: Protac activity at IDO1/CRBN in IFNgamma-stimulated human U87 cells assessed as IDO1 degradation by measuring decrease in protein level measured at 10 uM continuous upto 72 hrs by Western blotting analysis; conditions: U87 cell
[24] = Toxicity in C57BL/6 mouse assessed as mortality at 100 mg/kg, ip treated 5 days/week for 3 weeks; type: organism-based; conditions: in vivo, 504 h

## C[C@@H](C(=O)Nc1ccc(OC2CCN(C(=O)CCOCCOCCNc3cccc4c3C(=O)N(C3CCC(=O)NC3=O)C4=O)CC2)cc1)[C@H]1CC[C@@H](c2ccnc3ccc(F)cc32)CC1 (stereo not given in full)
[1]
  Activity: Active
[2]
  Activity: Dde
[3]
  Activity: Dde
[4]
  Activity: Dde
[5]
  inhibition: Active
[6]
  Cmax: 365 µM
[7]
  Activity: Active
[8]
  inhibition: Active
[9]
  Activity: Dde
[10]
  Drug uptake: Active
[11]
  Drug uptake: Active
[12]
  Drug uptake: Active
[13]
  Activity: Dde
Mus musculus
  Activity: Active
[14]
  inhibition: Active
[15]
  Activity: Dde
[16]
  Activity: 94%
[17]
  Drug uptake: Active
[18]
  Activity: Active
[19]
  Drug uptake: Active
[20]
  inhibition: Dde
[21]
  Activity: Dde
[22]
  Activity: Dde
[23]
  Activity: Active
[24]
  Activity: Toxic
